The source made the active and inactive calls. No cut-off for these calls is given here.

Assay type in all cases: functional, organism-based
Assay [1] relates to Plasmodium falciparum. Kind of assay: Reduction of [3H]dihydroartemisinin uptake in chloroquine-sensitive Plasmodium falciparum FC27 infected erythrocytes after 90 min. Put shortly: (§1)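 Trophozoite-stage parasitized erythrocytes (5% parasitemia, 1.5% hematocrit) added to microtubes holding unlabeled antimalarial plus radiolabeled drug ([3H]DHA 1.4 Ci/mmol or [3H]CQ 50.4 Ci/mmol); 37°C, 90 min. Cells spun through silicon oil, radioactivity by liquid scintillation. Uptake as percent of control parasitized erythrocytes after subtracting uninfected-erythrocyte uptake; at least two experiments, each in triplicate.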

Assay [2] concerns Plasmodium falciparum. Kind of assay: Reduction of [3H]dihydroartemisinin uptake in chloroquine-resistant Plasmodium falciparum K1 infected erythrocytes after 90 min. Put shortly:
(§2)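 [3H]dihydroartemisinin (1.4 Ci/mmol) uptake into trophozoite-infected erythrocytes (5% parasitemia, 1.5% hematocrit), with unlabeled antimalarial added at the start, 90 min at 37°C. Cells spun through silicone oil, radioactivity counted by liquid scintillation. Uptake given as percent of untreated infected-cell control after subtracting uptake in uninfected erythrocytes. At least two experiments, each in triplicate.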

Assay [3] relates to Plasmodium falciparum. The experiment in a line: Reduction of [3H]dihydroartemisinin uptake in chloroquine-sensitive Plasmodium falciparum 3D7 infected erythrocytes after 90 min. Put shortly:
as §1

Assay [4] deals with Plasmodium falciparum. Kind of assay: Reduction of [3H]dihydroartemisinin uptake in chloroquine-resistant Plasmodium falciparum RSA11 infected erythrocytes after 90 min. Put shortly:
as §2

The test system of assay [5] is Plasmodium falciparum. The experiment in a line: Antimalarial activity against chloroquine-sensitive Plasmodium falciparum FC27.
In assay [6] the test system is Plasmodium falciparum. Kind of assay: Antimalarial activity against chloroquine-sensitive Plasmodium falciparum T996.
The subject of assay [7] is Plasmodium falciparum. The experiment in a line: Antimalarial activity against chloroquine-sensitive Plasmodium falciparum 3D7.
Assay [8] concerns Plasmodium falciparum. Kind of assay: Antimalarial activity against chloroquine-sensitive Plasmodium falciparum 106/1.
Assay [9] relates to Plasmodium falciparum. Kind of assay: Antimalarial activity against chloroquine-resistant Plasmodium falciparum K1.
Assay [10] relates to Plasmodium falciparum. Kind of assay: Antimalarial activity against chloroquine-resistant Plasmodium falciparum RSA11.
The test system of assay [11] is Plasmodium falciparum. Kind of assay: Antimalarial activity against chloroquine-resistant Plasmodium falciparum 7G8-mdr7G8.
Assay [12] concerns Plasmodium falciparum. The experiment in a line: Antimalarial activity against chloroquine-resistant Plasmodium falciparum 34-1/E.
Assay [13] relates to Plasmodium falciparum. The experiment in a line: Reduction of [3H]chloroquine uptake in chloroquine-sensitive Plasmodium falciparum 3D7 infected erythrocytes after 90 min. Put shortly: as §1
Assay [14] deals with Plasmodium falciparum. The experiment in a line: Reduction of [3H]chloroquine uptake in chloroquine-resistant Plasmodium falciparum RSA11 infected erythrocytes after 90 min. In outline: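 [3H]chloroquine (50.4 Ci/mmol) uptake into trophozoite-infected erythrocytes (5% parasitemia, 1.5% hematocrit), with unlabeled antimalarial added at the start, 90 min at 37°C. Cells spun through silicone oil, radioactivity counted by liquid scintillation. Uptake given as percent of untreated infected-cell control after subtracting uptake in uninfected erythrocytes. At least two experiments, each in triplicate.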

The subject of assay [15] is Plasmodium falciparum. Kind of assay: Reduction of [3H]chloroquine uptake in chloroquine-sensitive Plasmodium falciparum FC27 infected erythrocytes after 90 min. Put shortly: as §1

With `CCN(CC)Cc1cc(Nc2ccnc3cc(Cl)ccc23)ccc1O`, the result in the assay with Plasmodium falciparum [1], in the assay on Plasmodium falciparum [2], with Plasmodium falciparum [3] and in the assay with Plasmodium falciparum [4] was Active. The IC50 in the assay with Plasmodium falciparum [5] worked out at 6.68 nM; in the assay with Plasmodium falciparum [6] it was 14.8 nM; with Plasmodium falciparum [7], 18.4 nM; in the assay with Plasmodium falciparum [8], 17.5 nM; in the assay on Plasmodium falciparum [9] it was 22.4 nM; with Plasmodium falciparum [10], 26.7 nM. In addition, the figures for the IC50 in the assay with Plasmodium falciparum [11] and in the assay on Plasmodium falciparum [12] were 32.7 nM and 17.2 nM, respectively.
`Clc1ccc2c(N3CCN(CCCN4CCN(c5ccnc6cc(Cl)ccc56)CC4)CC3)ccnc2c1` [PIPERAQUINE]: the result with Plasmodium falciparum [13], in the assay on Plasmodium falciparum [14], with Plasmodium falciparum [14] (K1), in the assay on Plasmodium falciparum [1], with Plasmodium falciparum [2] and in the assay on Plasmodium falciparum [3] was Active. In addition, the outcome in the assay with Plasmodium falciparum [4] and with Plasmodium falciparum [15] was Active. The IC50 stood at 29.6 nM with Plasmodium falciparum [5]; 19.9 nM in the assay with Plasmodium falciparum [6]; 36.9 nM with Plasmodium falciparum [7]; 22.2 nM in the assay with Plasmodium falciparum [8]; 16.4 nM with Plasmodium falciparum [12].
Consider `OC(c1cc(C(F)(F)F)nc2c(C(F)(F)F)cccc12)C1CCCCN1` (configuration not stated), for which the outcome with Plasmodium falciparum [13], in the assay with Plasmodium falciparum [14], with Plasmodium falciparum [14] (K1), in the assay with Plasmodium falciparum [1], in the assay with Plasmodium falciparum [2] and with Plasmodium falciparum [3] was Active. In addition, the result in the assay with Plasmodium falciparum [4] and in the assay on Plasmodium falciparum [15] was Active.
Regarding `C[C@H]1[C@@H](O)O[C@@H]2O[C@@]3(C)CC[C@H]4[C@H](C)CC[C@@H]1[C@@]24OO3`, the result in the assay with Plasmodium falciparum [13], in the assay with Plasmodium falciparum [14], with Plasmodium falciparum [14] (K1), in the assay on Plasmodium falciparum [1], in the assay with Plasmodium falciparum [2] and in the assay with Plasmodium falciparum [3] was Active. In addition, the outcome in the assay with Plasmodium falciparum [4] and in the assay on Plasmodium falciparum [15] was Active.
Turning to `CO[C@H]1O[C@@H]2O[C@@]3(C)CC[C@H]4[C@H](C)CC[C@@H]([C@H]1C)[C@@]24OO3`, the outcome in the assay with Plasmodium falciparum [13], with Plasmodium falciparum [14], in the assay with Plasmodium falciparum [14] (K1), in the assay with Plasmodium falciparum [1], with Plasmodium falciparum [2] and in the assay on Plasmodium falciparum [3] was Active. Further, the result with Plasmodium falciparum [4] and with Plasmodium falciparum [15] was Active.
`CCN(CC)CCCC(C)Nc1ccnc2cc(Cl)ccc12` (configuration not stated): the result in the assay with Plasmodium falciparum [13], with Plasmodium falciparum [14], in the assay with Plasmodium falciparum [14] (K1), with Plasmodium falciparum [1], in the assay with Plasmodium falciparum [2] and in the assay with Plasmodium falciparum [3] was Active. The result in the assay on Plasmodium falciparum [4] and in the assay with Plasmodium falciparum [15] was Active.

The values are drawn from ChEMBL document CHEMBL1143854 (Antimicrob Agents Chemother, 2007).
